# Key:
# [1] = system: AbaR; assay: AbaR antagonism reporter gene assay; format: cell-based, Acinetobacter baumannii; details: 100 μM against OH-dDHL at 700 nM; triplicate, error ±10%
# [2] = system: AbaR; assay: AbaR agonism reporter gene assay; format: cell-based, Acinetobacter baumannii; details: 100 μM, normalized to OH-dDHL at 100 μM (100%); triplicate, error ±10%
# In short: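 Overnight A. baumannii abaI::lacZ culture diluted 1:100 in LB (pH 7.0), added to test compound from DMSO stock (final 100 or 10 μM), incubated statically at 37 °C for 18–24 h. OD600 read; aliquot lysed with Z buffer, CHCl3 and 0.1% SDS; ONPG 20 min at […], stopped with 1 M Na2CO3; A420/A550 converted to Miller units. Triplicate; scaled to 100 μM OH-dDHL (100%).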
# [3] = molecular target: T1, LasR (Pseudomonas aeruginosa, UniProt P25084); assay: LasR agonism reporter gene assay; format: cell-based; details: 100 μM, normalized to OdDHL at 100 μM (100%); triplicate, error ≤10%
# T1 sequence (P25084 whole entry): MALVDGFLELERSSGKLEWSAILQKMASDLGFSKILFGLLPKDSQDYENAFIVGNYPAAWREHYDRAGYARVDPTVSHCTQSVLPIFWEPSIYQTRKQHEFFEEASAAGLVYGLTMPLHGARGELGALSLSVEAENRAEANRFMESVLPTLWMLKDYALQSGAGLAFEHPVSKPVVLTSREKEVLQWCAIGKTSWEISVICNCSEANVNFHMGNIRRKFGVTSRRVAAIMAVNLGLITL
# [4] = molecular target: T1, LasR; assay: LasR antagonism reporter gene assay; format: cell-based; details: 100 μM against OdDHL at 10 nM; triplicate, error ≤10%
smiles,measurement,setting,value
CCCc1cn(CC(=O)NC2CCOC2=O)nn1 (stereo not shown) [I-A],Inhibition [%] AbaR,[1],47%
same,Activation [%] AbaR,[2],0%
same,Activation [%] LasR,[3],0%
same,Inhibition [%] LasR,[4],55%

# From paper PMC3566574 (Organic & biomolecular chemistry, 2012)
